Results as given in ChEMBL document CHEMBL1152451 (J Med Chem, 2009).

Experiments:
Type in all cases: ADME, organism-based
[1] = Bioavailability in spontaneously hypersensitive rat at 1 mg/kg, iv and 2 mg/kg, po; conditions: spontaneously hypersensitive rat (SHR), in vivo
[2] = Clearance in spontaneously hypersensitive rat at 1 mg/kg, iv and 2 mg/kg, po; conditions: spontaneously hypersensitive rat (SHR), in vivo
[3] = Volume of distribution at steady state in spontaneously hypersensitive rat at 1 mg/kg, iv and 2 mg/kg, po; conditions: spontaneously hypersensitive rat (SHR), in vivo, read-out: Vdss
[4] = Half life in spontaneously hypersensitive rat at 1 mg/kg, iv and 2 mg/kg, po; conditions: spontaneously hypersensitive rat (SHR), in vivo
[5] = Drug level in spontaneously hypersensitive rat at 300 mg/kg, po qd for 8 days measured after 4 hrs post dose; design: dose 300 mg/kg, route oral; conditions: spontaneously hypersensitive rat (SHR), in vivo, read-out: Drug uptake
[6] = Drug level in spontaneously hypersensitive rat at 300 mg/kg, po qd for 8 days measured after 24 hrs post dose; design: dose 300 mg/kg, route oral; conditions: spontaneously hypersensitive rat (SHR), in vivo, read-out: Drug uptake
Rattus norvegicus [7] = test: Increase in endogenous 14,15-EET/DHET ratio in spontaneously hypersensitive rat kidney at 300 mg/kg, po for 8 days by LC/MS/MS analysis; design: dose 300 mg/kg, route oral; conditions: in vivo, 192 h
In short: (§1)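 SHRs given daily oral doses, with kidneys analysed for endogenous epoxide/diol ratios and for 20-HETE. A parallel PK group of SHRs was sampled on the eighth day of dosing at 4 and 24 h postdose.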

Rattus norvegicus [8] = test: Increase in endogenous 20-HETE level in spontaneously hypersensitive rat kidney at 300 mg/kg, po for 8 days by LC/MS/MS analysis; design: dose 300 mg/kg, route oral; conditions: in vivo, 192 h; in short: as §1

| bioavailability [1] [%] | clearance [2] [mL/min/kg] | Vd [3] [L/kg] | half-life [4] [h] | concentration at 4 h [5] [µM] | concentration at 24 h [6] [µM] | fold change (FC) (Rattus norvegicus [7]) | fold change (FC) (Rattus norvegicus [8]) | SMILES |
| --- | --- | --- | --- | --- | --- | --- | --- | --- |
| 77 | 29 | 2.7 | 1.4 | – | – | – | – | O=C(NC1CC1c1ccccc1)N1CCC(c2nc(-c3ccccn3)no2)CC1 (stereo in doubt; 2d) |
| – | – | – | – | 35 | 20 | 2 | 2.5 | O=C(N[C@@H]1C[C@H]1c1ccccc1)N1CCC(c2nc(-c3ccccn3)no2)CC1 |
